Screening data deposited in PubChem by several laboratories.
A selection: hits, their analogues and other compounds. The true share with any hit is near 3.9%.
Jurkat NFkB inh: inhibitors of induced NF-kB luciferase reporter, primary screen, TCR NF-kB activation inhibitor project, cell-based, luminescence, uHTS; Jurkat, PMA/ionomycin-induced NF-kB luciferase reporter; inhibition, % at 4 µM; AID 435003, 2010; 330,000 tested, 0.53% active; in the data active = inhibition above about 50%
UPR XBP1 act: activators of adaptive XBP1 UPR arm, primary screen, cell-based, CHO-XBP1 luciferase reporter, luminescence, uHTS | 330,000 tested, 0.33% active | IRE1-XBP1 UPR activation; percent of tunicamycin response, DMSO as zero | AID 463104, 2010 | activation, % at 20 µM;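 active = versus positive control, 20 µM dose yields 30% or more activation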;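 note: 100% = tunicamycin at 10 µg/mL and 0% = DMSO only wells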
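Assay system: CHO-XBP1 luciferase reporter cells; Schedule: 6 h treatment, 37 °C; Detection: glow luminescence from Steady-Glo reagent; Benchmarks: high control tunicamycin 10 µg/mL final, low control DMSO vehicle only.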
CHOP inh: inhibitors of CHOP promoter induction, primary screen, cell-based, unfolded protein response, luciferase reporter; 220,000 tested, 3.8% active; AID 2732, 2010; inhibition, % at 10 µM; CHO-K1 CHOP-promoter luciferase, tunicamycin-induced, 15-18 h;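 active = compounds that reduced the stress-induced luciferase reporter signal by more than about 70% of percent inhibition, limit read from the data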;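 note: 0% = tunicamycin plus vehicle and 100% = wells without tunicamycin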
UPR CHOP act: activators of apoptotic CHOP UPR arm, primary screen, cell-based, CHO-CHOP luciferase reporter, luminescence, uHTS | UPR activation; percent of tunicamycin response over DMSO baseline | activation, % at 10 µM | 330,000 tested, 0.34% active | AID 449763, 2010;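 active = at 10 µM dose, activation of 40% or more, normalized to positive control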;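 note: 100% = tunicamycin at 10 µg/mL and 0% = DMSO alone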
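Test system: CHO CHOP reporter cells. Input: 500 CHO-CHOP cells per well. Medium: F12 with 10% FBS. Technique: luciferase luminescence. Measure: percent activation relative to tunicamycin control. Dosing: 10 µM compound, 0.5% DMSO. Timing: 16-18 h cell attachment, then 6 h compound exposure, 37 °C.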
Gli-Sufu block: Gli-Sufu pathway antagonists, primary screen, luciferase luminescence, Sufu-KO-LIGHT cells, uHTS | Sufu-KO-LIGHT fibroblasts, Gli luciferase reporter luminescence | inhibition, % at 5 µM | AID 588413, 2011 | 340,000 tested, 0.74% active;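 active = inhibition above about 55%, limit read from the data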;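 note: 0% = DMSO-treated cells and 100% = wells with medium but no cells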
697 NFkB inh: inhibitors of PMA/ionomycin-induced NF-kB reporter, 697 cells, primary screen, B-cell NF-kB inhibitor project, cell-based, luminescence, uHTS; AID 435022, 2010; inhibition, % at 4 µM; 697 B-cell NF-kB luciferase reporter, 16 h; 330,000 tested, 0.33% active; in the data active = inhibition above about 35%
Gli antag conf: Gli-SUFU pathway antagonists, confirmation, single concentration, luciferase luminescence, Sufu-KO-LIGHT cells | 2,500 tested, 40% active | inhibition, % at 5 µM | shares compounds with Gli-Sufu block | Gli luciferase reporter;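 active = mean inhibition at 5 µM reaching about 45%, limit read from the data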;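 note: plate controls were DMSO-treated cells for no effect and wells lacking cells for full effect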
SufuKO cytotox: cytotoxicity in Sufu-KO-LIGHT cells, confirmation, cytotoxicity control for Gli-SUFU antagonist project, cell-based, ATP luminescence, single concentration. 2,500 tested, 32% active. shares compounds with Gli-Sufu block. cytotoxicity, % at 5 µM. AID 651994, 2013;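 active = mean cytotoxicity at 5 µM above about 25%, limit read from the data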;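 note: cells exposed to compound overnight for roughly 16 to 18 hours; plate controls were DMSO wells with cells for no effect and medium without cells for full effect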
Wnt3a counter: Wnt3a reporter signal inhibition, confirmation, counter-screen for Gli-SUFU antagonist project, Wnt-LIGHT cells, luminescence, single concentration. shares compounds with Gli-Sufu block. inhibition, % at 6.25 µM. 2,500 tested, 20% active. Wnt3a-driven luciferase reporter. AID 651995, 2013;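 active = mean inhibition above about 25%, limit read from the data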
Active calls of the source: *; / = not tested or not shown.

SMILES | Jurkat NFkB inh | UPR XBP1 act | CHOP inh | UPR CHOP act | Gli-Sufu block | 697 NFkB inh | Gli antag conf | SufuKO cytotox | Wnt3a counter
COc1ccc(/C=C2\SC(=S)N(CCCC(=O)N3CCCCC3CCO)C2=O)cc1 (stereo not drawn) | 3.5 | -6.0 | / | -3.8 | 65.7* | 3.3 | 24.7 | 13.3 | 16.8
COCCOc1nc2c(c(=O)n(C)c(=O)n2C)n1Cc1cccc(OC)c1 | -19.8 | -2.2 | 39.8 | 1.9 | 51.8 | -88.1 | 44.3 | 20.6 | 22.8
COc1ccccc1N1CCN(C2CCCN(S(=O)(=O)c3ccccc3)C2)CC1 (stereo not drawn) | 4.3 | -4.2 | / | -1.2 | 15.9 | -14.7 | / | / | /
Cc1ccc(S(=O)(=O)c2nc(S(=O)(=O)c3ccc(C)cc3)c(N3CCN(CCO)CC3)s2)cc1 | 25.8 | -2.7 | / | 2.8 | 55.1* | -18.5 | 22.6 | 19.9 | 62.5*
CCOc1ccc(S(=O)(=O)N(C)c2ccc(OCC(=O)NCc3ccco3)cc2)cc1 | -22.7 | -2.6 | -14.0 | 1.0 | 95.1* | 12.5 | 10.3 | 3.3 | -29.9
CC1CCc2c(sc3nc(C4CC4)nc(N4CCN(C(=O)c5ccco5)CC4)c23)C1 (stereo not drawn) | -27.7 | 6.5 | / | 6.7 | 76.7* | -77.3 | 80.9* | 31.9* | 3.5
CC(=O)c1cccc(NS(=O)(=O)c2ccc(-c3cnc(C4CC4)o3)cc2)c1 | 42.5 | -4.8 | / | -0.4 | 55.0 | 15.8 | 49.2* | 17.1 | -8.3
Cn1nc(C(F)(F)F)c(/C=N/OC(=O)c2ccc(Cl)cc2)c1Cl | 0.9 | 1.0 | 14.3 | 0.8 | -0.7 | 12.3 | / | / | /
CCOC(=O)c1nccnc1C(=O)Nc1cccc(C(F)(F)F)c1 | 6.6 | 3.8 | 8.7 | -0.8 | 25.5 | 16.7 | / | / | /
Nc1nc(N)nc(-c2cccc(Cl)c2Cl)n1 | 0.4 | -1.4 | / | 0.4 | 0.7 | 11.7 | / | / | /
Cc1cc(C)cc(NC(=O)c2ccc(N3C(=O)C4CCCCC4C3=O)cc2)c1 (stereo not drawn) | -1.3 | -3.4 | / | 1.9 | -3.4 | -10.2 | / | / | /
CN1CCc2c(sc3c2c(=O)n(-c2ccccc2)c2nnc(SCc4ccc(Cl)cc4)n32)C1 | 3.4 | -3.6 | 14.6 | 0.4 | 51.3 | 5.3 | 24.6 | 15.2 | -23.6
COCCNC(=O)c1cccc(OC2CCN(Cc3ccc(C(=O)OC)cc3)CC2)c1 | 17.6 | -3.1 | / | 3.7 | 59.9* | 9.3 | 15.6 | -1.1 | 10.2
COc1ccc(S(=O)(=O)N2CCCCC2)cc1NC(=O)CCNC(=O)c1ccc(Cl)cc1 | 4.5 | -1.4 | / | 1.5 | 0.2 | 6.1 | / | / | /
Cc1ccc2c(c1)S/C(=C/c1ccc[n+](C)c1)N2CCO | 17.7 | 0.8 | -27.5 | 1.0 | 55.1* | -8.8 | 34.9 | 3.1 | -5.6
CCCN1C(=O)c2ccc(C(=O)Nc3nccs3)cc2C1=O | 0.5 | 5.8 | -8.0 | 5.2 | -3.4 | -8.5 | / | / | /
Cn1c(=O)c(C(=O)Nc2ccccc2S(N)(=O)=O)c(O)c2ccccc21 | 6.8 | -0.5 | 56.4 | 1.4 | -19.2 | -89.5 | / | / | /
CCc1ccc(NC(=O)c2ccc(NC3=NC4CS(=O)(=O)CC4S3)cc2)cc1 (stereo not drawn) | -15.8 | -1.6 | / | 2.4 | -24.0 | -4.5 | / | / | /
CCOc1ccc(-n2c(C)nc3c(cnn3-c3ccc(Cl)cc3)c2=O)cc1 | / | / | 62.1 | / | 17.5 | / | / | / | /
O=S1(=O)CCOC[C@H](c2ccccc2)N1Cc1ccccc1F | 16.2 | 1.6 | / | 0.9 | 2.6 | 10.3 | / | / | /
COc1cccc(COC(=O)C2CCN(C(=O)c3ccc(F)cc3)CC2)c1OC | 5.3 | -3.5 | / | -0.2 | -2.1 | -12.0 | / | / | /
